Measured values reported in ChEMBL document CHEMBL1158962, “Isolation and characterization of two antimicrobial agents from mace (Myristica fragrans)” (1991).
In brackets after ≈: the same amount, converted by molar mass.

What was measured:
Format in all cases: functional
Candida albicans [1] = assay: Antimicrobial activity against Candida albicans 3110 after 48 hrs by agar dilution method
In short: (§1)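 Agar dilution. Each test substance was first taken at 320 µg per 0.1 ml DMSO, mixed with 10 ml warm nutrient agar (45-50°) and left to set. C. albicans strains were streaked radially and incubated at 30°. MIC was the lowest drug concentration with no growth, read at 24 h and at 48 h. Nystatin was the positive control.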

Candida albicans [2] = assay: Antimicrobial activity against Candida albicans 3110 after 24 hrs by agar dilution method; in short: as §1
Enterococcus durans [3] = assay: Antimicrobial activity against Streptococcus durans NCTC 8307 after 24 hrs by agar dilution method; conditions: NCTC 8307, 24 h
In short: as §1, with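 “set. NCTC bacteria” for “set. C. albicans strains”, “at 37°.” for “at 30°.”, “concentration showing” for “concentration with”, “h. Chloramphenicol” for “h. Nystatin”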

Bacillus subtilis [4] = assay: Antimicrobial activity against Bacillus subtilis NCTC 10400 after 24 hrs by agar dilution method; conditions: NCTC 10400, 24 h
In short: as §1, with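 “set. NCTC bacteria” for “set. C. albicans strains”, “at 37°.” for “at 30°.”, “concentration showing” for “concentration with”, “h. Chloramphenicol” for “h. Nystatin”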

Candida albicans [5] = assay: Antimicrobial activity against Candida albicans 3153 after 24 hrs by agar dilution method; in short: as §1
Staphylococcus aureus [6] = assay: Antimicrobial activity against Staphylococcus aureus NCTC 6571 after 24 hrs by agar dilution method; conditions: NCTC 6571, 24 h
In short: as §1, with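 “set. NCTC bacteria” for “set. C. albicans strains”, “at 37°.” for “at 30°.”, “concentration showing” for “concentration with”, “h. Chloramphenicol” for “h. Nystatin”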

Enterococcus durans [7] = assay: Antimicrobial activity against Streptococcus durans NCTC 8307 after 48 hrs by agar dilution method; conditions: NCTC 8307, 48 h
In short: as §1, with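 “set. NCTC bacteria” for “set. C. albicans strains”, “at 37°.” for “at 30°.”, “concentration showing” for “concentration with”, “h. Chloramphenicol” for “h. Nystatin”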

Candida albicans [8] = assay: Antimicrobial activity against Candida albicans ATCC 12301 after 24 hrs by agar dilution method; in short: as §1
Staphylococcus aureus [9] = assay: Antimicrobial activity against Staphylococcus aureus NCTC 6571 after 48 hrs by agar dilution method; conditions: NCTC 6571, 48 h
In short: as §1, with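 “set. NCTC bacteria” for “set. C. albicans strains”, “at 37°.” for “at 30°.”, “concentration showing” for “concentration with”, “h. Chloramphenicol” for “h. Nystatin”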

Bacillus subtilis [10] = assay: Antimicrobial activity against Bacillus subtilis NCTC 10400 after 48 hrs by agar dilution method; conditions: NCTC 10400, 48 h
In short: as §1, with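 “set. NCTC bacteria” for “set. C. albicans strains”, “at 37°.” for “at 30°.”, “concentration showing” for “concentration with”, “h. Chloramphenicol” for “h. Nystatin”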

Candida albicans [11] = assay: Antimicrobial activity against Candida albicans ATCC 12301 after 48 hrs by agar dilution method; in short: as §1
Candida albicans [12] = assay: Antimicrobial activity against Candida albicans 3153 after 48 hrs by agar dilution method; in short: as §1
[13] = Candida albicans, 3153, 24 h, read-out: MIC
[14] = ATCC 10231, 24 h, in the assay text read “ATCC 10231” for “ATCC 12301”
[15] = ATCC 10231, 48 h, in the assay text read “ATCC 10231” for “ATCC 12301”
[16] = ATCC 10231, 24 h, in the assay text read “ATCC 10231” for “ATCC 12301”, read-out: MIC
[17] = Candida albicans, 3110, 24 h, read-out: MIC
[18] = Candida albicans, 3110, 48 h, read-out: MIC
[19] = ATCC 10231, 48 h, in the assay text read “ATCC 10231” for “ATCC 12301”, read-out: MIC
[20] = Candida albicans, 3153, 48 h, read-out: MIC

Molecule | MIC (Candida albicans [2]; Candida albicans, 3110, 24 h) [µg/mL] | MIC (Enterococcus durans [3]; read-out: MIC) [µg/mL] | MIC (Bacillus subtilis [4]; read-out: MIC) [µg/mL] | MIC (Candida albicans [5]; [13]) [µg/mL] | MIC (Staphylococcus aureus [6]; read-out: MIC) [µg/mL] | MIC (Enterococcus durans [7]; read-out: MIC) [µg/mL] | MIC (Staphylococcus aureus [9]; read-out: MIC) [µg/mL] | MIC (Bacillus subtilis [10]; read-out: MIC) [µg/mL] | MIC (Enterococcus durans [3]) [µg/mL] | MIC (Bacillus subtilis [4]) [µg/mL] | MIC (Candida albicans [8]; [16]) [µg/mL] | MIC (Candida albicans [2]; [17]) [µg/mL] | other results
Oc1ccc(CCCCCCCCC(O)c2c(O)cccc2O)cc1 (centres undefined) | > 32 | 8 (≈ 23.2 µM) | 4 (≈ 11.6 µM) | 32 (≈ 92.9 µM) | 8 (≈ 23.2 µM) | 16 (≈ 46.5 µM) | 16 (≈ 46.5 µM) | 4 (≈ 11.6 µM) | – | – | – | – | MIC (Candida albicans [1]; Candida albicans, 3110, 48 h): > 32 µg/mL; MIC (Candida albicans [8]; [14]): > 32 µg/mL; MIC (Candida albicans [11]; [15]): > 32 µg/mL; MIC (Candida albicans [12]; Candida albicans, 3153, 48 h): > 32 µg/mL
COc1ccc(CCCCCCCCC(=O)c2c(O)cccc2OC)cc1 | > 32 | – | – | < 32 | – | – | – | – | > 32 | > 32 | < 32 | – | MIC (Staphylococcus aureus [6]): > 32 µg/mL
CC(=O)c1c(O)cccc1O | – | – | – | – | – | – | – | – | > 32 | > 32 | – | < 32 | MIC (Candida albicans [5]; Candida albicans, 3153, 24 h): > 32 µg/mL; MIC (Staphylococcus aureus [6]): > 32 µg/mL; MIC (Candida albicans [8]; [14]): > 32 µg/mL
O=C(N[C@H](CO)[C@H](O)c1ccc([N+](=O)[O-])cc1)C(Cl)Cl [CHLORAMPHENICOL] | – | 1 (≈ 3.09 µM) | 4 (≈ 12.4 µM) | – | 4 (≈ 12.4 µM) | 4 (≈ 12.4 µM) | 4 (≈ 12.4 µM) | 4 (≈ 12.4 µM) | – | – | – | – | –
NYSTATIN | – | – | – | – | – | – | – | – | – | – | – | – | MIC (Candida albicans [1]): 4 µg/mL; MIC (Candida albicans [2]): 2 µg/mL; MIC (Candida albicans [5]): 2 µg/mL; MIC (Candida albicans [8]): 2 µg/mL; MIC (Candida albicans [11]): 4 µg/mL; MIC (Candida albicans [12]): 4 µg/mL
Oc1ccc(CCCCCCCCCc2c(O)cccc2O)cc1 | – | 4 (≈ 12.2 µM) | 4 (≈ 12.2 µM) | 8 (≈ 24.4 µM) | 4 (≈ 12.2 µM) | 8 (≈ 24.4 µM) | 4 (≈ 12.2 µM) | 4 (≈ 12.2 µM) | – | – | 16 (≈ 48.7 µM) | 8 (≈ 24.4 µM) | MIC (Candida albicans [1]; [18]): 8 µg/mL (≈ 24.4 µM); MIC (Candida albicans [11]; [19]): 16 µg/mL (≈ 48.7 µM); MIC (Candida albicans [12]; [20]): 8 µg/mL (≈ 24.4 µM)
O=C(CCCCCCCCc1ccc(O)c(O)c1)c1c(O)cccc1O [MALABARICONE C] | – | 4 (≈ 11.2 µM) | 2 (≈ 5.58 µM) | 8 (≈ 22.3 µM) | 4 (≈ 11.2 µM) | 8 (≈ 22.3 µM) | 8 (≈ 22.3 µM) | 2 (≈ 5.58 µM) | – | – | 32 (≈ 89.3 µM) | 8 (≈ 22.3 µM) | MIC (Candida albicans [1]; [18]): 8 µg/mL (≈ 22.3 µM); MIC (Candida albicans [11]; [19]): 32 µg/mL (≈ 89.3 µM); MIC (Candida albicans [12]; [20]): 8 µg/mL (≈ 22.3 µM)
O=C(CCCCCCCCc1ccc(O)cc1)c1c(O)cccc1O [MALABARICONE B] | – | 1 (≈ 2.92 µM) | 1 (≈ 2.92 µM) | 4 (≈ 11.7 µM) | 1 (≈ 2.92 µM) | 2 (≈ 5.84 µM) | 1 (≈ 2.92 µM) | 1 (≈ 2.92 µM) | – | – | 16 (≈ 46.7 µM) | 8 (≈ 23.4 µM) | MIC (Candida albicans [1]; [18]): 8 µg/mL (≈ 23.4 µM); MIC (Candida albicans [11]; [19]): 16 µg/mL (≈ 46.7 µM); MIC (Candida albicans [12]; [20]): 8 µg/mL (≈ 23.4 µM)
COc1cccc(O)c1C(=O)CCCCCCCCc1ccc(O)cc1 | > 32 | 2 (≈ 5.61 µM) | 4 (≈ 11.2 µM) | – | 4 (≈ 11.2 µM) | 4 (≈ 11.2 µM) | 4 (≈ 11.2 µM) | 4 (≈ 11.2 µM) | – | – | – | – | MIC (Candida albicans [5]; Candida albicans, 3153, 24 h): > 32 µg/mL; MIC (Candida albicans [8]; [14]): > 32 µg/mL
COc1ccc(CCCCCCCCC(=O)c2c(OC)cccc2OC)cc1 | > 32 | – | – | < 32 | – | – | – | – | > 32 | > 32 | < 32 | – | MIC (Staphylococcus aureus [6]): > 32 µg/mL
COc1cccc(OC)c1C(=O)CCCCCCCCc1ccc(O)cc1 | – | – | – | – | 32 (≈ 86.4 µM) | – | – | – | > 32 | > 32 | < 32 | < 32 | MIC (Candida albicans [1]; Candida albicans, 3110, 48 h): > 32 µg/mL; MIC (Candida albicans [5]; Candida albicans, 3153, 24 h): > 32 µg/mL; MIC (Enterococcus durans [7]): > 32 µg/mL; MIC (Staphylococcus aureus [9]): > 32 µg/mL; MIC (Bacillus subtilis [10]): > 32 µg/mL; MIC (Candida albicans [11]; [15]): > 32 µg/mL; MIC (Candida albicans [12]; Candida albicans, 3153, 48 h): > 32 µg/mL
